Source: ChEMBL document CHEMBL4706489, “Hydrogen sulfide releasing oridonin derivatives induce apoptosis through extrinsic and intrinsic pathways” (Eur J Med Chem, 2020)
Activity calls are given as the source filed them. The calls are words filed in the database; no cut-off is given here.

Legend:
HepG2 [1] = experiment: Induction of apoptosis in human HepG2 cells assessed as late apoptotic cells at 0.5 uM after 48 hrs by annexin V FITC and propidium iodide staining based flow cytometric analysis (reference value: 3.17%); assay type: functional
HepG2 [2] = experiment: Antiproliferative activity against human HepG2 cells assessed as reduction in cell viability after 72 hrs by MTT assay; details: HepG2, 72 h
K562 [3] = experiment: Induction of apoptosis in human K562 cells assessed as decrease in survivin protein expression at 1 uM after 24 hrs by chemiluminescence based apoptosis array method; assay type: functional, cell-based
Procedure, shortened: (§1)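 K562 cells were treated with 1 test agent for 24 h. Diluted total-cell lysates were applied to a human apoptosis antibody array covering 35 apoptosis-related proteins for 24 h. Unbound protein was washed off, and arrays were probed with a biotinylated detection antibody for 1 h. Relative expression was read from chemiluminescent signal by digital imaging.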

K562 [4] = experiment: Induction of apoptosis in human K562 cells assessed as early apoptotic cells at 1 uM after 48 hrs by annexin V FITC and propidium iodide staining based flow cytometric analysis (reference value: 2.13%); assay type: functional
HCT-116 = experiment: Antiproliferative activity against human HCT-116 cells assessed as reduction in cell viability after 72 hrs by MTT assay; details: HCT-116, 72 h
HepG2 [5] = experiment: Induction of cell cycle arrest in human HepG2 cells assessed as accumulation at G2 phase at 1 uM after 48 hrs by propidium iodide staining based flow cytometric analysis (reference value: 16.48 to 16.97%); assay type: functional
Procedure, shortened: (§2)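 HepG2 cells were treated with 0, 0.50, 1.0 or 2.0 test agent for 48 h. Cells were washed in cold PBS and fixed in 70% ethanol at −20 °C overnight. DNA-content distribution was measured by flow cytometry. Mean ± SD, three independent experiments.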

HepG2 [6] = experiment: Induction of cell cycle arrest in human HepG2 cells assessed as accumulation at G1 phase at 1 uM after 48 hrs by propidium iodide staining based flow cytometric analysis (reference value: 49.46 to 50.3%); assay type: functional; procedure, shortened: as §2
K562 [7] = experiment: Induction of apoptosis in human K562 cells assessed as down regulation of procaspase-3 at 1 uM after 24 hrs by chemiluminescence based apoptosis array method; assay type: functional, cell-based; procedure, shortened: as §1
HepG2 [8] = experiment: Induction of cell cycle arrest in human HepG2 cells assessed as accumulation at G1 phase at 2 uM after 48 hrs by propidium iodide staining based flow cytometric analysis (reference value: 49.46 to 50.3%); assay type: functional; procedure, shortened: as §2
K562 [9] = experiment: Induction of cell cycle arrest in human K562 cells assessed as accumulation at G2 phase at 2 uM after 48 hrs by propidium iodide staining based flow cytometric analysis (reference value: 10.96 to 12.03%); assay type: functional
K562 [10] = experiment: Induction of cell cycle arrest in human K562 cells assessed as accumulation at G2 phase at 0.5 uM after 48 hrs by propidium iodide staining based flow cytometric analysis (reference value: 10.96 to 12.03%); assay type: functional
HepG2 [11] = experiment: Induction of apoptosis in human HepG2 cells assessed as viable cells at 2 uM after 48 hrs by annexin V FITC and propidium iodide staining based flow cytometric analysis (reference value: 93.5%); assay type: functional; details: read-out: Activity
HepG2 [12] = experiment: Induction of cell cycle arrest in human HepG2 cells assessed as accumulation at S phase at 2 uM after 48 hrs by propidium iodide staining based flow cytometric analysis (reference value: 33.22 to 33.58%); assay type: functional
HepG2 [13] = experiment: Induction of apoptosis in human HepG2 cells assessed as viable cells at 0.5 uM after 48 hrs by annexin V FITC and propidium iodide staining based flow cytometric analysis (reference value: 93.5%); assay type: functional; details: read-out: Activity
K562 [14] = experiment: Induction of cell cycle arrest in human K562 cells assessed as accumulation at G1 phase at 0.5 uM after 48 hrs by propidium iodide staining based flow cytometric analysis (reference value: 43.24 to 43.37%); assay type: functional
K562 [15] = experiment: Induction of cell cycle arrest in human K562 cells assessed as accumulation at G2 phase at 1 uM after 48 hrs by propidium iodide staining based flow cytometric analysis (reference value: 10.96 to 12.03%); assay type: functional
K562 [16] = experiment: Induction of cell cycle arrest in human K562 cells assessed as accumulation at G1 phase at 2 uM after 48 hrs by propidium iodide staining based flow cytometric analysis (reference value: 43.24 to 43.37%); assay type: functional
[17] = Selectivity ratio of IC50 for cytotoxicity against human PBMC cells to IC50 for antiproliferative activity against human K562 cells; assay type: toxicity, cell-based; details: read-out: Ratio IC50
HepG2 [18] = experiment: Induction of apoptosis in human HepG2 cells assessed as early apoptotic cells at 0.5 uM after 48 hrs by annexin V FITC and propidium iodide staining based flow cytometric analysis (reference value: 2.89%); assay type: functional
K562 [19] = experiment: Induction of apoptosis in human K562 cells assessed as late apoptotic cells at 2 uM after 48 hrs by annexin V FITC and propidium iodide staining based flow cytometric analysis (reference value: 0.42%); assay type: functional
K562 [20] = experiment: Induction of apoptosis in human K562 cells assessed as nuclear fragmentation after 24 to 48 hrs by Hoechst 33258 staining based fluorescence microscopic method; assay type: functional, cell-based; details: dose 1-4 µM, time 24-48 hrs
Procedure, shortened: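 K562 cells were exposed to 1.0, 2.0 or 4.0 test agent, with DMSO as vehicle control, for 24 h and 48 h. They were harvested, washed twice in PBS and stained with Hoechst 33258 (0.5 mg/mL in PBS) for 30 min in darkness. Slides were viewed by fluorescence microscopy with a DAPI filter. Three random fields of about 200 nuclei per sample were scored as % apoptotic nuclei. Three independent experiments.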

K562 [21] = experiment: Induction of cell cycle arrest in human K562 cells assessed as accumulation at S phase at 2 uM after 48 hrs by propidium iodide staining based flow cytometric analysis (reference value: 44.73 to 45.96%); assay type: functional
HepG2 [22] = experiment: Induction of cell cycle arrest in human HepG2 cells assessed as accumulation at S phase at 0.5 uM after 48 hrs by propidium iodide staining based flow cytometric analysis (reference value: 33.22 to 33.58%); assay type: functional
K562 [23] = experiment: Induction of apoptosis in human K562 cells assessed as late apoptotic cells at 0.5 uM after 48 hrs by annexin V FITC and propidium iodide staining based flow cytometric analysis (reference value: 0.42%); assay type: functional
K562 [24] = experiment: Induction of cell cycle arrest in human K562 cells assessed as accumulation at S phase at 1 uM after 48 hrs by propidium iodide staining based flow cytometric analysis (reference value: 44.73 to 45.96%); assay type: functional
[25] = Selectivity ratio of IC50 for cytotoxicity against human L02 cells to IC50 for antiproliferative activity against human HepG2 cells; assay type: toxicity, cell-based; details: read-out: Ratio IC50
K562 [26] = experiment: Induction of apoptosis in human K562 cells assessed as viable cells at 2 uM after 48 hrs by annexin V FITC and propidium iodide staining based flow cytometric analysis (reference value: 96.76%); assay type: functional; details: read-out: Activity
K562 [27] = experiment: Induction of apoptosis in human K562 cells assessed as early apoptotic cells at 2 uM after 48 hrs by annexin V FITC and propidium iodide staining based flow cytometric analysis (reference value: 2.13%); assay type: functional
[28] = Selectivity ratio of IC50 for cytotoxicity against human L02 cells to IC50 for antiproliferative activity against human K562 cells; assay type: toxicity, cell-based; details: read-out: Ratio IC50

IC50 (HepG2 [2]): 2570 nM
IC50 (HCT-116): 5.81 µM
SMILES: C=C1C(=O)[C@]23[C@H](OC(=O)CCC(=O)OCCCCCCOc4ccc(-c5cc(=S)ss5)cc4)[C@H]1CC[C@H]2[C@@]12CO[C@@]3(O)[C@@H](O)[C@@H]1C(C)(C)CC[C@@H]2OC(C)=O
Activity (HepG2 [1]): 10.09%
Activity (K562 [3]): Active
Activity (K562 [4]): 11.39%
Activity (HepG2 [5]): 11.5%
Activity (HepG2 [6]): 61.39%
Activity (K562 [7]): Active
Activity (HepG2 [8]): 65.1%
Activity (K562 [9]): 7.39%
Activity (K562 [10]): 11.07%
viability at 2 µM (HepG2 [11]): 31.5%
Activity (HepG2 [12]): 28.3%
viability at 0.5 µM (HepG2 [13]): 76.7%
Activity (K562 [14]): 38.61%
Activity (K562 [15]): 10.32%
Activity (K562 [16]): 29.97%
selectivity ratio [17]: 20
Activity (HepG2 [18]): 10.52%
Activity (K562 [19]): 27.29%
Activity (K562 [20]): Dose-dependent effect
Activity (K562 [21]): 62.64%
Activity (HepG2 [22]): 31.41%
Activity (K562 [23]): 4.77%
Activity (K562 [24]): 55.54%
selectivity ratio [25]: 20
viability at 2 µM (K562 [26]): 47.4%
Activity (K562 [27]): 23.75%
selectivity ratio [28]: 20
